# What was measured:
# [1] = Apparent permeability across apical to basolateral side in MDCK-MDR1 cells; assay type: ADME, cell-based, Canis lupus familiaris; conditions: dog
# [2] = target: CYP2C19 (Homo sapiens, UniProt P33261); test: Inhibition of CYP2C19 (unknown origin) at 10 uM relative to control; assay type: ADME
# Procedure, shortened: (§1)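 Each CYP isoform inhibition assay run with test compound at 10 µM; reported as percent inhibition.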
# [3] = target: D(1B) dopamine receptor (Homo sapiens) (UniProt P21918); test: Displacement of [3H]-SCH23390 from human dopamine D5 receptor expressed in HEKT cell membranes at 10 uM incubated for 90 mins under dark condition by scintillation counting analysis relative to control
# [4] = target: T1, Sodium-dependent noradrenaline transporter (Homo sapiens, UniProt P23975); test: Displacement of [3H]-nisoxetine from human NET stably expressed in HEK cell membranes at 10 uM incubated for 90 mins under dark condition by scintillation counting analysis relative to control
# T1 sequence (P23975 whole entry): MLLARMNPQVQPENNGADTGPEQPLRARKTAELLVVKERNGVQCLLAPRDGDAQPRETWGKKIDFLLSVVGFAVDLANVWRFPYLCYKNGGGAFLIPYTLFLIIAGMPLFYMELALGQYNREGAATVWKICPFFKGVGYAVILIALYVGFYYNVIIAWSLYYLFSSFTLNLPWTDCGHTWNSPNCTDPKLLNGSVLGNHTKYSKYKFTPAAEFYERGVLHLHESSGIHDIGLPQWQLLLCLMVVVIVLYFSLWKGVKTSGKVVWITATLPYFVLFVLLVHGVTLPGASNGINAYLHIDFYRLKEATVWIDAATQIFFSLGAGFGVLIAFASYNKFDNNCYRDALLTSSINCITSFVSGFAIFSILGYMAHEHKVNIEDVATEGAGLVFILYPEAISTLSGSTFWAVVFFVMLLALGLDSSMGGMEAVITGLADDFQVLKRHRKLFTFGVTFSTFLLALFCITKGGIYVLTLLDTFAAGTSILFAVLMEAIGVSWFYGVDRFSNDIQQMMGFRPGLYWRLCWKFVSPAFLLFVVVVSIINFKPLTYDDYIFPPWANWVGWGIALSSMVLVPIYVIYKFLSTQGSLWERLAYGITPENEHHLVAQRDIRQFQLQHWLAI
# [5] = test system: Rattus norvegicus; test: Potentiation of WAY163909-induced neurobiological activity in Sprague-Dawley rat assessed as increase in number of rat choosing WAY163909 associated lever at 1 mg/kg, ip treated 15 mins prior to WAY163909 addition and measured after 15 mins by drug discrimination test (reference value: 53%); assay type: functional
# [6] = target: 5-hydroxytryptamine receptor 7 (Homo sapiens) (UniProt P34969); test: Displacement of [3H]-LSD from human 5HT7A stably expressed in HEK cell membranes at 10 uM incubated for 90 mins under dark condition by scintillation counting analysis relative to control
# [7] = Clearance in Sprague-Dawley rat at 20 mg/kg, po; assay type: ADME, organism-based; conditions: in vivo
# Procedure, shortened: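 Male Sprague-Dawley rats (200–250 g, n = 3/group) dosed po at 20 mg/kg in 10% DMSO:90% HP-β-CD. Retro-orbital blood taken from 0.25 to 24 h. Noncompartmental analysis; mean ± SEM.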
# [8] = Clearance in Sprague-Dawley rat at 10 mg/kg, iv; assay type: ADME, organism-based; conditions: in vivo
# Procedure, shortened: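 Male Sprague-Dawley rats (200–250 g; n = 3/group) received a single iv dose in 10% DMSO:90% HP-β-CD. Retro-orbital blood was sampled before dosing and at 0.08, 0.25, 0.5, 1, 2, 4, 8 and 24 h. Plasma levels were measured. Parameters came from noncompartmental analysis, reported as mean ± SEM.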
# [9] = test system: Rattus norvegicus; test: Potentiation of WAY163909-induced neurobiological activity in Sprague-Dawley rat assessed as increase in number of rat choosing WAY163909 associated lever at 2 mg/kg, ip treated 15 mins prior to WAY163909 addition and measured after 15 mins by drug discrimination test (reference value: 53%); assay type: functional
# [10] = target: 5-hydroxytryptamine receptor 1D (Homo sapiens) (UniProt P28221); test: Displacement of [3H]-GR125743 from human 5HT1D transiently expressed in HEKT cell membranes at 10 uM incubated for 90 mins under dark condition by scintillation counting analysis relative to control
# Sequence of 5-hydroxytryptamine receptor 1D (Homo sapiens) (P28221 whole entry): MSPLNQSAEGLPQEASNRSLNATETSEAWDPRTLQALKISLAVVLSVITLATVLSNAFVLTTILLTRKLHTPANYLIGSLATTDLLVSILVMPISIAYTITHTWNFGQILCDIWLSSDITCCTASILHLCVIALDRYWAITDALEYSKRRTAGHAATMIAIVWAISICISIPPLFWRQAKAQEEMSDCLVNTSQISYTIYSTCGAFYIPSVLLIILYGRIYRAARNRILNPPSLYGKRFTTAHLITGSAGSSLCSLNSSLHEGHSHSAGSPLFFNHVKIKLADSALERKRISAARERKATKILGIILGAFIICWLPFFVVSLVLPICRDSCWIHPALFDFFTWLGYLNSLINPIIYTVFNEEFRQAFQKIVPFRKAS
# [11] = Oral bioavailability in Sprague-Dawley rat at 20 mg/kg; assay type: ADME, organism-based; conditions: in vivo
# Procedure, shortened: (§2)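 Male Sprague-Dawley rats, 200–250 g, n = 3/group, randomly assigned; dosed 10 mg/kg iv or 20 mg/kg po in 10% DMSO:90% HP-β-CD. Retro-orbital blood sampled predose and 0.08 (iv only), 0.25, 0.5, 1, 2, 4, 8, 24 h. Noncompartmental analysis; Cmax read directly from plasma concentration–time plot; mean ± SEM.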
# [12] = target: Kappa-type opioid receptor (Homo sapiens) (UniProt P41145); test: Displacement of [3H]-U69593 from kappa opioid receptor (unknown origin) at 10 uM incubated for 90 mins under dark condition by scintillation counting analysis relative to control
# [13] = target: Delta-type opioid receptor (Homo sapiens) (UniProt P41143); test: Displacement of [3H]-DADLE from human delta opioid receptor stably expressed in HEK cell membranes at 10 uM incubated for 90 mins under dark condition by scintillation counting analysis relative to control
# Sequence of Delta-type opioid receptor (Homo sapiens) (P41143 whole entry): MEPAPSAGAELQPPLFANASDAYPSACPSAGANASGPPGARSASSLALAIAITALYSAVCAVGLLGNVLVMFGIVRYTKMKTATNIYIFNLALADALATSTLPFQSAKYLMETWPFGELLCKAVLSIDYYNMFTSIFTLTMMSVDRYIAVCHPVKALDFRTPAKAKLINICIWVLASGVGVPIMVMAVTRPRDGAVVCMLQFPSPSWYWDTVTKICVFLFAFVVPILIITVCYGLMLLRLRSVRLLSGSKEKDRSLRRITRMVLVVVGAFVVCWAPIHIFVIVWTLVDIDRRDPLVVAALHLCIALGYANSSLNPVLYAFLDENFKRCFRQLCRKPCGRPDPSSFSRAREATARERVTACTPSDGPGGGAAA
# [14] = target: 5-HT2A receptor (Homo sapiens, UniProt P28223); test: Displacement of [3H]-ketanserin from 5HT2A (unknown origin) at 10 uM incubated for 90 mins under dark condition by scintillation counting analysis relative to control; conditions: probe [3H]-ketanserin
# Sequence of 5-HT2A receptor (P28223 whole entry): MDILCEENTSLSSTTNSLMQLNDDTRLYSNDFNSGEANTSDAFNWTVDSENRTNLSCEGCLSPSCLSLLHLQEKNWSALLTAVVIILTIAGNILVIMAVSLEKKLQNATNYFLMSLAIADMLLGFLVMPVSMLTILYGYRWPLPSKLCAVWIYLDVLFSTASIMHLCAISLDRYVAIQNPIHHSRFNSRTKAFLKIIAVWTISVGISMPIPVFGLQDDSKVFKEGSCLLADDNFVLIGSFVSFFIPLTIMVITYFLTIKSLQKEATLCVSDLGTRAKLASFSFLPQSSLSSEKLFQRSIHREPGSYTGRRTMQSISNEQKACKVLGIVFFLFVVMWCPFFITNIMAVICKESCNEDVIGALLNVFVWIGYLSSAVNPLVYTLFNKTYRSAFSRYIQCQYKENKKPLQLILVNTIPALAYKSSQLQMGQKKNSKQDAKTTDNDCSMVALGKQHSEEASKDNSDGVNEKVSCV
# [15] = target: CYP3A4 (Homo sapiens, UniProt P08684); test: Inhibition of CYP3A4 (unknown origin) at 10 uM relative to control; assay type: ADME; procedure, shortened: as §1
# Sequence of CYP3A4 (P08684 whole entry): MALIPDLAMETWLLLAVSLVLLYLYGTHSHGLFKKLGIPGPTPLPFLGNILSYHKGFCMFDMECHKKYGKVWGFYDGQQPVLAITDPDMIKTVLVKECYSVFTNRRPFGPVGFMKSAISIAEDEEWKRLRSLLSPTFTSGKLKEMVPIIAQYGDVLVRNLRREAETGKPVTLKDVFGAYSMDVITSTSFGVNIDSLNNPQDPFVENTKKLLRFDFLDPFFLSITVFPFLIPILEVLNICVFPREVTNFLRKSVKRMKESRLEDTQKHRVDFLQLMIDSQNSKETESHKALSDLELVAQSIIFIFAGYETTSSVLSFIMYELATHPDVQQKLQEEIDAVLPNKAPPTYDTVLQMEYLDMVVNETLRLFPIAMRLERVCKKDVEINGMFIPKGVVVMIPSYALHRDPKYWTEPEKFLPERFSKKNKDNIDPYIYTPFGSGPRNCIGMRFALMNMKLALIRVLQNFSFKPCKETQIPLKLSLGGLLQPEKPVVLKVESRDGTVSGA
# [16] = target: Alpha-2B adrenergic receptor (Homo sapiens) (UniProt P18089); test: Displacement of [3H]-rauwolscine from human adrenergic alpha2B receptor transiently expressed in HEKT cell membranes at 10 uM incubated for 90 mins under dark condition by scintillation counting analysis relative to control
# [17] = Ratio of drug level in brain to plasma in Sprague-Dawley rat at 10 mg/kg, iv after 1 hr; assay type: ADME, organism-based
# Procedure, shortened: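 Male Sprague-Dawley rats, n = 3/group, given 10 mg/kg iv in 10% DMSO:90% HP-β-CD. Brain and plasma collected at 0.25 and 1 h after dosing. Brain concentration (ng/g) divided by plasma concentration (ng/mL); mean ± SEM.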
# [18] = target: D(3) dopamine receptor (Homo sapiens) (UniProt P35462); test: Displacement of [3H]-N-methylspiperone from dopamine D3 receptor (unknown origin) at 10 uM incubated for 90 mins under dark condition by scintillation counting analysis relative to control
# [19] = target: 5-hydroxytryptamine receptor 1A (Homo sapiens) (UniProt P08908); test: Displacement of [3H]-8-OH-DPAT from human 5HT1A stably expressed in CHO cell membranes at 10 uM incubated for 90 mins under dark condition by scintillation counting analysis relative to control
# Sequence of 5-hydroxytryptamine receptor 1A (Homo sapiens) (P08908 whole entry): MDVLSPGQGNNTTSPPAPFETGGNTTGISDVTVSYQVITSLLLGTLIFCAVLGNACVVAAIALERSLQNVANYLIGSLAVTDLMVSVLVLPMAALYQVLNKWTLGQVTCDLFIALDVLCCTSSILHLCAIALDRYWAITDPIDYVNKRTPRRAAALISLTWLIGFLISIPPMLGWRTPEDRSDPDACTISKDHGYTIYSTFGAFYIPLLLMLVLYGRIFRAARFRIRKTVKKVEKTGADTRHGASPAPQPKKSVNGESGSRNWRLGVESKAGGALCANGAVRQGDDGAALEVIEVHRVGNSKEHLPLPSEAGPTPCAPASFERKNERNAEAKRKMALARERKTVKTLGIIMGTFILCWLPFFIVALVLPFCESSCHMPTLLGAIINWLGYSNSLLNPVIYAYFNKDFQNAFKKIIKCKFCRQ
# [20] = target: Sodium-dependent dopamine transporter (Homo sapiens) (UniProt Q01959); test: Displacement of [3H]-WIN35428 from human DAT expressed in HEK cell membranes at 10 uM incubated for 90 mins under dark condition by scintillation counting analysis relative to control
# Sequence of Sodium-dependent dopamine transporter (Homo sapiens) (Q01959 whole entry): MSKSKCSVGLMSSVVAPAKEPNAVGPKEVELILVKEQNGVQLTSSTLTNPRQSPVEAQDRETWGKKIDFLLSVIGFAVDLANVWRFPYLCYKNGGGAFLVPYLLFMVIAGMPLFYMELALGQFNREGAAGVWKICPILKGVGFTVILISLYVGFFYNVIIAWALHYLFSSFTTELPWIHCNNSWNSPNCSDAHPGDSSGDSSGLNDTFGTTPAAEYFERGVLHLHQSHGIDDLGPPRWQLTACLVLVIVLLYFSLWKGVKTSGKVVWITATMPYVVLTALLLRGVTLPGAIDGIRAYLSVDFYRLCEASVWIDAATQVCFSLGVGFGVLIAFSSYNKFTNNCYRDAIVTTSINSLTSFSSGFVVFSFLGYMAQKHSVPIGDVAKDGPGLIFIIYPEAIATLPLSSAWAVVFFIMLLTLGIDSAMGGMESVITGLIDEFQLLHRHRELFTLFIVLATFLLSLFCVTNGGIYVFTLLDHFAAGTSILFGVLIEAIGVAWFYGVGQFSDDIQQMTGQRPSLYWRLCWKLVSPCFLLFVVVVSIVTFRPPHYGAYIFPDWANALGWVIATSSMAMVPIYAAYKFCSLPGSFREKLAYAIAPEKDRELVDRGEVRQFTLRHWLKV
# [21] = target: 5-hydroxytryptamine receptor 3A (Homo sapiens) (UniProt P46098); test: Displacement of [3H]-LY278584 from human 5HT3R transiently expressed in HEKT cell membranes at 10 uM incubated for 90 mins under dark condition by scintillation counting analysis relative to control
# Sequence of 5-hydroxytryptamine receptor 3A (Homo sapiens) (P46098 whole entry): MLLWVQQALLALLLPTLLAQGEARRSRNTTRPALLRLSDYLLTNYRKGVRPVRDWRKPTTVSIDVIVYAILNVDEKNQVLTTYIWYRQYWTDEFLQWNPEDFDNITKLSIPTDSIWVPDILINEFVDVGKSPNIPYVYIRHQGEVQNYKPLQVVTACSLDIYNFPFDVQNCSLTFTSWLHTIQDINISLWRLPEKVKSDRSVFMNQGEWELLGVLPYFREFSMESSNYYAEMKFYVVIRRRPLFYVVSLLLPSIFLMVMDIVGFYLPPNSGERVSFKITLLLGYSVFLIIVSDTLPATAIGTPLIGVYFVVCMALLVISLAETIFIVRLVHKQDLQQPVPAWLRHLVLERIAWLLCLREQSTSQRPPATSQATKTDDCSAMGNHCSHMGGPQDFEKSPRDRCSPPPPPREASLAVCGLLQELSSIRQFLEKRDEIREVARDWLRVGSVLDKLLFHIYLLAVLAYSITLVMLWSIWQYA
# [22] = target: 5-hydroxytryptamine receptor 6 (Homo sapiens) (UniProt P50406); test: Displacement of [3H]-LSD from human 5HT6 stably expressed in HEK cell membranes at 10 uM incubated for 90 mins under dark condition by scintillation counting analysis relative to control
# Sequence of 5-hydroxytryptamine receptor 6 (Homo sapiens) (P50406 whole entry): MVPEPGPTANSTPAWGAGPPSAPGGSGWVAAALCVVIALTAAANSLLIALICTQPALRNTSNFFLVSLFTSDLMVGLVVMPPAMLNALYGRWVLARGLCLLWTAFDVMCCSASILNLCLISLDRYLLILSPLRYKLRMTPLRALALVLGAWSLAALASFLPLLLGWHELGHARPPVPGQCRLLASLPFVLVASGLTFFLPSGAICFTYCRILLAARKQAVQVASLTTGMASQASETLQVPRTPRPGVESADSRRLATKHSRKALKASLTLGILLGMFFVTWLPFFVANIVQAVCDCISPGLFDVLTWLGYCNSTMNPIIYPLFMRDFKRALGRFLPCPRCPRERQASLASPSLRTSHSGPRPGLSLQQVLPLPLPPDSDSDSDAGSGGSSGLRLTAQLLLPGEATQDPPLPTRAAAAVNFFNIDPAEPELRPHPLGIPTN
# [23] = Cmax in Sprague-Dawley rat at 10 mg/kg, iv; assay type: ADME, organism-based; parameters: dose 10 mg/kg, route intravenous; conditions: in vivo; procedure, shortened: as §2
# [24] = target: 5-hydroxytryptamine receptor 5A (Homo sapiens) (UniProt P47898); test: Displacement of [3H]-LSD from human 5HT5A expressed in Flp-In-CHO cell membranes at 10 uM incubated for 90 mins under dark condition by scintillation counting analysis relative to control
# Sequence of 5-hydroxytryptamine receptor 5A (Homo sapiens) (P47898 whole entry): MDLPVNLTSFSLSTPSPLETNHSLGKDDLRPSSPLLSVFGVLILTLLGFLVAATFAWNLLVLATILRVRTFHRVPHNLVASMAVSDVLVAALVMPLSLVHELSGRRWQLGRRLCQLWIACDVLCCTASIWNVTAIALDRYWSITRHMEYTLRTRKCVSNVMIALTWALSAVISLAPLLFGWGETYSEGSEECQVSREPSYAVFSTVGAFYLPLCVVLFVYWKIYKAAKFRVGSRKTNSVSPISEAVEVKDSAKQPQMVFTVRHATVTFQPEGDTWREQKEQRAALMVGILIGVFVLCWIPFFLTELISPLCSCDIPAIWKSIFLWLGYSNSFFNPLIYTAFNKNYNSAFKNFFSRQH
# [25] = target: T1, Sodium-dependent noradrenaline transporter; test: Displacement of [3H]-nisoxetine from human NET stably expressed in HEK cell membranes incubated for 90 mins under dark condition by scintillation counting analysis
# Procedure, shortened: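 Radioligand competition isotherms for human NET; IC50 from non-linear regression, converted to Ki via the Cheng-Prusoff equation; Ki averaged over repeated experiments.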
# [26] = Cmax in Sprague-Dawley rat at 20 mg/kg, po; assay type: ADME, organism-based; parameters: dose 20 mg/kg, route oral; conditions: in vivo; procedure, shortened: as §2
# [27] = Kinetic solubility of the compound in PBS at pH 7.4 measured after 2 hrs; assay type: physicochemical; conditions: buffer, pH 7.4, 2 h
smiles,measurement,setting,value
O=C(NC[C@H](O)CO)[C@@H]1C[C@H](c2ccccc2)CCN1 (mixture of isomers),Papp,[1],0.04 ×10⁻⁶ cm/s
same,inhibition at 10 µM,[2],0%
same,inhibition,[3],9.4%
same,inhibition,[4],74.4%
same,Activity,[5],77%
same,inhibition,[6],2.2%
same,CL/F,[7],182 mL/min/kg
same,CL,[8],54.7 mL/min/kg
same,Activity,[9],92%
same,inhibition,[10],15.3%
same,F,[11],36.3%
same,inhibition,[12],13.4%
same,inhibition,[13],-6.1%
same,"inhibition at 1.5 h, 10 µM",[14],-4.3%
same,inhibition at 10 µM,[15],0%
same,inhibition,[16],14.5%
same,BPR,[17],0.11
same,inhibition,[18],19.4%
same,inhibition,[19],28.4%
same,inhibition,[20],40.8%
same,inhibition,[21],22.3%
same,inhibition,[22],2.5%
same,Cmax,[23],2408.6 ng/mL
same,inhibition,[24],-4.3%
same,Ki,[25],2500 nM
same,Cmax,[26],411.3 ng/mL
same,Kinetic_solubility,[27],> 100 µM

# From ChEMBL document CHEMBL4622923, “Discovery of 4-Phenylpiperidine-2-Carboxamide Analogues as Serotonin 5-HT2C Receptor-Positive Allosteric Modulators with Enhanced Drug-like Properties” (J Med Chem, 2020)
